Laboratory results taken from PubChem BioAssay.
Results filed as inconclusive are left out.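 How the source made its calls, unless noted: active means RAM network inhibition above 8.4% in each of two replicates, 3 SD over the compound average; inconclusive means above 8.4% inhibition in only one replicate; inactive means 8.4% inhibition or less in each replicate.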

Key:
[1] = OD615 S. cerevisiae growth inhibition, permissive medium, pilot counter-assay, permissive growth control for S. cerevisiae lifespan shortening project (AID 705;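 active means growth inhibition above 25% in both replicates, a cutoff set 3 SD above the mean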); conditions: OD615, 24 h, at 10 µM, active compounds read high
Outline: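 Material: engineered DeaD yeast; compound dosing: one dose 10 µM, DMSO 0.25% final; measure: yeast growth inhibition indicated by reduced 24 h OD615; detection: OD615 turbidity read; incubation: cells pre-grown 4 h, then 24 h compound exposure, 30 °C humidified; medium: permissive synthetic complete medium with raffinose and galactose carbon sources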

[2] = Restrictive medium S. cerevisiae growth inhibition, OD615, pilot screen of yeast lifespan reduction project, restrictive growth control (AID 706;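 active means growth inhibition above a set limit, 3 SD over mean compound inhibition, in both replicates, cut at about 43% in these data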;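 further: modified DeaD lifespan yeast strain shifted to restrictive glucose medium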); conditions: OD615, 48 h, at 10 µM, active compounds read high
Outline: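 material = engineered S. cerevisiae DeaD strain | medium = glucose-based CSMM-D restrictive medium | times = 4 h pre-incubation, 48 h exposure at 30 °C | technique = OD615 absorbance reading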

[3] = viability gain of MRP-1-high H69AR cells under doxorubicin, pilot screen, MRP-1 activator project, CellTiter-Glo, duplicate (AID 807;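 active means viability increase at or above a cutoff of the median across tested compounds plus 3 SD, cut at about 8.5% in these data, passing the limit was not always enough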;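 further: compound pretreatment 18-22 h then 72 h combined with doxorubicin; 0% = doxorubicin alone and 100% = vehicle without doxorubicin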); conditions: H69AR viability with doxorubicin, CellTiter-Glo luminescence; at 10 µM; active compounds read high
[4] = growth suppression of beta-catenin knockout HCT116, pilot screen, human colon tumor cells (AID 823;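 active means cell viability at or below a set limit in both duplicate runs, the limit being the all-compound median minus 4 SD, cut at about 23% in these data, passing the limit was not always enough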;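 further: 0% = wells killed by 20 µM Hyamine and 100% = untreated DMSO cell wells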); conditions: CellTiter-Glo, 60 h, at 10 µM, active compounds read low
[5] = growth suppression of PTEN-deleted HCT116, pilot screen, cell-based, HCT116 clonal line, CellTiter-Glo (AID 824;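 active means viability at or below 27.92% in each of two runs, the all-compound median minus 4 SD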;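 further: 0% = 20 µM Hyamine control and 100% = vehicle cell control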); conditions: 60 h, at 10 µM, active compounds read low
[6] = inhibitors of the yeast RAM network, pilot screen, dse1pr::URA3 reporter, 5-FOA selection (AID 869;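 active means inhibition over a set limit, the all-compound mean plus 3 SD, in both replicate runs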;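 further: 0% = DMSO wells with no growth and 100% = 10 µM 1-NA-PP1 with full growth; RAM network block rescues cells from 5-FOA so hits raise OD615 growth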); conditions: S. cerevisiae dse1pr::URA3 5-FOA growth, OD615, 2 d; at 10 µM; active compounds read high; strain carries analog-sensitive mutant Cbk1 kinase
[7] = RAM signaling pathway blockade in yeast – S. cerevisiae, Pdr1DBD-CYC8 efflux-inhibited sensitized strain, primary screen (AID 1298);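 further: 0% = DMSO untreated cells without growth and 100% = 10 µM 1-NA-PP1 full growth; higher means more yeast growth rescued from 5-FOA killing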; conditions: S. cerevisiae cbk1-as DSE1-URA3 strain, 5-FOA growth OD615, 2 d; at 50 µM; active compounds read high

COc1cccc2c(=O)n(CC(=O)N3CCN(c4ccccc4)CC3)ccc12
inactive: growth inhibition [1] -7.37% | growth inhibition [2] -7.01% | viability increase [3] -0.94% | viability [4] 99.7% | viability [5] 98.1% | inhibition [6] 1.39% | RAM network inhibition [7] 4.22%

Cc1cc(N2CCOCC2)nc2cc(O)ccc12
inactive: growth inhibition [1] -10.3% | growth inhibition [2] -15.5% | viability increase [3] -1.02% | viability [4] 97.4% | viability [5] 87.6% | inhibition [6] 1.31% | RAM network inhibition [7] 5.97%

COC(=O)c1cccnc1-n1c(=O)c2cccnc2n(Cc2cccc(OC)c2)c1=O
inactive: growth inhibition [1] -13.7% | growth inhibition [2] 4.94% | viability increase [3] -3.24% | viability [4] 101% | viability [5] 92.7% | inhibition [6] 0.47% | RAM network inhibition [7] -1.41%

COc1ccc(-c2cc(C(F)F)n3ncc(C(=O)N4CCN(C(=O)c5ccco5)CC4)c3n2)cc1
inactive: growth inhibition [1] -2.55% | growth inhibition [2] -0.9% | viability increase [3] -5.07% | viability [4] 74.5% | viability [5] 72.6% | inhibition [6] 0.475% | RAM network inhibition [7] 10.2%

Cc1ccc(N2CCN(C(=O)c3ccccc3F)CC2)c(C)c1
inactive: growth inhibition [1] -12.4% | growth inhibition [2] -14.5% | viability increase [3] 2.73% | viability [4] 93.3% | viability [5] 91% | inhibition [6] -0.61% | RAM network inhibition [7] 4.91%

CCOc1ccccc1Nc1nc2ccccc2n2cnnc12
inactive: growth inhibition [1] -17% | growth inhibition [2] -2.87% | viability increase [3] -6.33% | viability [4] 81.6% | viability [5] 85.7% | inhibition [6] 3.04% | RAM network inhibition [7] 6.66%

COc1ccc(OC)c(NC(=O)c2ccc(CN3CCOCC3)cc2)c1
inactive: growth inhibition [1] 9.65% | growth inhibition [2] 0.145% | viability increase [3] 0.88% | viability [4] 104% | viability [5] 111% | inhibition [6] 1.52% | RAM network inhibition [7] 4.85%

CC12CN3CC(C)(CN(C1)C3c1ccc(Br)cc1)C2=O (stereo not given)
inactive: growth inhibition [1] -1.9% | growth inhibition [2] 3.54% | viability increase [3] -2.12% | viability [4] 95.2% | viability [5] 96.9% | inhibition [6] 0.265% | RAM network inhibition [7] 0.82%

CCC(C(=O)OC)n1cnc2c(nnn2-c2cccc(Cl)c2)c1=O (stereo not given)
inactive: growth inhibition [1] -3.35% | growth inhibition [2] -0.405% | viability increase [3] 1.21% | viability [4] 100% | viability [5] 92.1% | inhibition [6] 0.145% | RAM network inhibition [7] 4.91%

CCOC(=O)c1c(C)oc2cc(Br)c(O)c(Br)c12
inactive: growth inhibition [1] -19% | growth inhibition [2] -14.6% | viability increase [3] -2.05% | viability [4] 93.6% | viability [5] 85.7% | inhibition [6] 0.86% | RAM network inhibition [7] 0.68%

CCOC(=O)c1cn(-c2ccccc2)nc1-c1cccnc1
inactive: growth inhibition [1] -13.6% | growth inhibition [2] -8.75% | viability increase [3] -3.34% | viability [4] 106% | viability [5] 93.5% | inhibition [6] 1.63% | RAM network inhibition [7] 7.28%

CCOc1ccc(Oc2nc(NCC(C)C)nc(OC)n2)nn1
inactive: growth inhibition [1] -8.33% | growth inhibition [2] 5.96% | viability increase [3] 0.16% | viability [4] 94.8% | viability [5] 91.5% | inhibition [6] 2.14% | RAM network inhibition [7] -1.03%

Cc1nc2sc(C(c3ccco3)N3CCN(C(c4ccccc4)c4ccccc4)CC3)c(O)n2n1 (stereo not given)
inactive: growth inhibition [1] -4.01% | growth inhibition [2] 2.75% | viability increase [3] -4.32% | viability [4] 75.6% | viability [5] 62.6% | inhibition [6] 1.81% | RAM network inhibition [7] 10.8%

CN1CCN(c2ncnc3c2sc2nc(N4CCCC4)c4c(c23)CC(C)(C)OC4)CC1
inactive: growth inhibition [1] -21.2% | growth inhibition [2] -18.1% | viability increase [3] -3.25% | viability [4] 99.6% | viability [5] 97.1% | inhibition [6] 0.735% | RAM network inhibition [7] -0.84%

COC(=O)C1=C(N)OC2=C(C(=O)CC(C)(C)C2)C1c1cccnc1 (stereo not given)
inactive: growth inhibition [1] -3.42% | growth inhibition [2] -15.1% | viability increase [3] -1.92% | viability [4] 95.4% | viability [5] 90.4% | inhibition [6] 0.305% | RAM network inhibition [7] 2.43%

COCc1nc(-c2ccc(-c3ccc(OC)cc3)nc2OC)no1
inactive: growth inhibition [1] 11.9% | growth inhibition [2] 3.28% | viability increase [3] -0.98% | viability [4] 71% | viability [5] 72.2% | inhibition [6] 1% | RAM network inhibition [7] 2.1%

CCOC(=O)c1nnn(-c2nonc2N)c1-c1ccccc1
inactive: growth inhibition [1] -8.1% | growth inhibition [2] 7.27% | viability increase [3] -0.46% | viability [4] 98.7% | viability [5] 103% | inhibition [6] 2.83% | RAM network inhibition [7] 5.09%

O=C1CC(c2ccccc2)CN1C(=O)c1ccccc1 (stereo not given)
inactive: growth inhibition [1] 2.52% | growth inhibition [2] -1.8% | viability increase [3] 1.53% | viability [4] 104% | viability [5] 98.6% | inhibition [6] 2.67% | RAM network inhibition [7] 6.11%

CCOc1ccc(-n2c(SCc3ccc(C(=O)OC)o3)nc3c(c2=O)SCC3)cc1
inactive: growth inhibition [1] -21.2% | growth inhibition [2] -16.2% | viability increase [3] -2.41% | viability [4] 81.3% | viability [5] 72.7% | inhibition [6] 2.39% | RAM network inhibition [7] 6.94%

Cc1cc(NC(=O)CC(CN(C)S(=O)(=O)c2ccccc2)c2ccccc2)no1 (stereo not given)
inactive: growth inhibition [1] -7.79% | growth inhibition [2] -20.5% | viability increase [3] -4.04% | viability [4] 89.7% | viability [5] 81.3% | inhibition [6] 1.59% | RAM network inhibition [7] 3.14%

CC(=O)c1ccc(N2CCN(C(=O)c3cc4c(=O)n(C)c5ccccc5c4n3C)CC2)cc1
inactive: growth inhibition [1] -6.79% | growth inhibition [2] -16.3% | viability increase [3] -3.01% | viability [4] 96.5% | viability [5] 88.5% | inhibition [6] 1.98% | RAM network inhibition [7] 2.91%

Cc1ccc(CN2C(=O)/C(=C3\SC(N4CCOCC4)=NC3=O)c3cc(Br)ccc32)cc1
inactive: growth inhibition [1] -10.5% | growth inhibition [2] -12.1% | viability increase [3] -1.85% | viability [4] 76.7% | viability [5] 79.7% | inhibition [6] 0.615% | RAM network inhibition [7] 9.54%

Cc1cccc(OCCCC(=O)Nc2ccc(N3CCOCC3)cc2)c1
inactive: growth inhibition [1] -17% | growth inhibition [2] -11.5% | viability increase [3] -0.5% | viability [4] 90.7% | viability [5] 96.8% | inhibition [6] 2.59% | RAM network inhibition [7] 3.73%

NC(=O)c1oc2ccccc2c1NC(=O)CCc1ccccc1
inactive: growth inhibition [1] 1.12% | growth inhibition [2] 2.84% | viability increase [3] -2.96% | viability [4] 96.8% | viability [5] 97.2% | inhibition [6] 0.36% | RAM network inhibition [7] 3.76%

NCCCC(=O)N1c2ccccc2Sc2ccccc21
inactive: growth inhibition [1] -16% | growth inhibition [2] 3.53% | viability increase [3] -2.97% | viability [4] 73.2% | viability [5] 73.9% | inhibition [6] 2.5% | RAM network inhibition [7] 0.52%

O=C1CCCCCN1CP(=O)(O)CCc1ccccc1
inactive: growth inhibition [1] -5.01% | growth inhibition [2] -0.455% | viability increase [3] -0.2% | viability [4] 100% | viability [5] 104% | inhibition [6] 1.19% | RAM network inhibition [7] 0.42%

Cc1nnc(NC(=O)CCCCCN2C(=O)C3C4C=CC(C4)C3C2=O)s1 (stereo not given)
inactive: growth inhibition [1] -10.6% | growth inhibition [2] -1.29% | viability increase [3] 1.66% | viability [4] 96.7% | viability [5] 102% | inhibition [6] -0.595% | RAM network inhibition [7] 3.05%

COc1ccc(Cl)cc1C(=O)Nc1cc(=O)n(C)c(=O)n1C
inactive: growth inhibition [1] -16.1% | growth inhibition [2] -29.6% | viability increase [3] -1.06% | viability [4] 102% | viability [5] 99.1% | inhibition [6] 1.71% | RAM network inhibition [7] 2.2%

COc1ccc(CN2CCN(c3cccc(C)c3C)CC2)cc1OC
inactive: growth inhibition [1] -8.54% | growth inhibition [2] -1.75% | viability increase [3] -1.96% | viability [4] 51.8% | viability [5] 54% | inhibition [6] 1.5% | RAM network inhibition [7] 1.07%

Nc1cccc(C(=O)Nc2ccc(N)cc2Cl)c1
inactive: growth inhibition [1] -18.5% | growth inhibition [2] -7.93% | viability increase [3] -0.9% | viability [4] 103% | viability [5] 106% | inhibition [6] 2.42% | RAM network inhibition [7] 2.91%

CCCCCSc1nc2c(c(=O)[nH]c(=O)n2C)n1CCc1ccccc1
inactive: growth inhibition [1] -3.08% | growth inhibition [2] -4.46% | viability increase [3] -1.88% | viability [4] 69.6% | viability [5] 87% | inhibition [6] 2.75% | RAM network inhibition [7] 8.01%

Cc1cc(Nc2ccc(Br)cc2F)n2ncnc2n1
inactive: growth inhibition [1] -2.09% | growth inhibition [2] 11.9% | viability increase [3] -3.52% | viability [4] 90.6% | viability [5] 87.2% | inhibition [6] 0.76% | RAM network inhibition [7] -0.94%

CC(=O)NC(NC(C)=O)c1ccc(N(C)C)cc1
inactive: growth inhibition [1] 2.72% | growth inhibition [2] 16.3% | viability increase [3] -0.12% | viability [4] 100% | viability [5] 100% | inhibition [6] -0.22% | RAM network inhibition [7] -0.26%

COc1cc(OC)c(NC(=O)c2ccc(Br)o2)cc1Cl
inactive: growth inhibition [1] -8.78% | growth inhibition [2] 7.46% | viability increase [3] -7.05% | viability [4] 69.8% | viability [5] 70.6% | inhibition [6] 1.47% | RAM network inhibition [7] 10.5%

CC(=O)c1cc(Cc2csc(C(C)=O)c2)cs1
inactive: growth inhibition [1] -9.93% | growth inhibition [2] -5.34% | viability increase [3] -2.14% | viability [4] 100% | viability [5] 100% | inhibition [6] 1.38% | RAM network inhibition [7] 3.88%
